Screening results from PubChem BioAssay.
RGS4 block: inhibitors of human RGS4. AID 463165. P49798. HEK293 M3R/RGS4 inducible, Fluo-4 calcium flux; stronger effect = higher value; triggered by carbachol at its EC20. B-score at 10 µM. hit rate 0.45% among 310,000;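 active means B-score, a plate-corrected calcium signal, over three deviations above library mean, with baseline fluorescence within five deviations of library mean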;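 further: RGS4 expression induced by doxycycline in cells with stable M3 receptor; B-score is computed from the integrated fluorescence ratio over baseline after carbachol; higher B-score means a larger calcium signal and so more RGS4 inhibition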
Target sequence (P49798 whole entry, looked up): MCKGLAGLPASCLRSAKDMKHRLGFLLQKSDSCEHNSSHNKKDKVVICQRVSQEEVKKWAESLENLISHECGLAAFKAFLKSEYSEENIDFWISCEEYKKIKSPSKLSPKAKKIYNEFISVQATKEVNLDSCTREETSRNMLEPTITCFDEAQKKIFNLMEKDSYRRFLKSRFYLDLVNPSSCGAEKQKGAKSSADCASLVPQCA
RGS4 pot: potentiators or activators of RGS4. HEK293 M3R/inducible RGS4, carbachol calcium flux Fluo4; stronger effect = lower value. B-score at 10 µM. hit rate 0.92% among 310,000. AID 463111;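 active means B-score of the integrated calcium signal more than 4 SD below the library mean, with starting fluorescence not abnormally high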;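 further: negative B-score means reduced calcium response which marks RGS4 activation or potentiation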
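Assay system: Inducible-RGS4 HEK293 cells carrying M3 receptor | Schedule: Compound preincubation 20 min at room temperature before agonist | Signal: Kinetic calcium fluorescence imaging with Fluo4-AM dye, 2 µM | Read-out basis: B score from integrated fluorescence ratio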
MrgX1 ag: agonists of human MrgX1 receptor; Q96LB2; hit rate 0.44% among 310,000; B-score at 10 µM; MrgX1-HEK293 cells, Fluo-4 calcium fluorescence, agonist mode; stronger effect = higher value; AID 588627;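 active means calcium response B-score plate-corrected fluorescence ratio at least 3 library SD, with starting fluorescence B-score inside 5 SD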
Target sequence (Q96LB2 whole entry, looked up): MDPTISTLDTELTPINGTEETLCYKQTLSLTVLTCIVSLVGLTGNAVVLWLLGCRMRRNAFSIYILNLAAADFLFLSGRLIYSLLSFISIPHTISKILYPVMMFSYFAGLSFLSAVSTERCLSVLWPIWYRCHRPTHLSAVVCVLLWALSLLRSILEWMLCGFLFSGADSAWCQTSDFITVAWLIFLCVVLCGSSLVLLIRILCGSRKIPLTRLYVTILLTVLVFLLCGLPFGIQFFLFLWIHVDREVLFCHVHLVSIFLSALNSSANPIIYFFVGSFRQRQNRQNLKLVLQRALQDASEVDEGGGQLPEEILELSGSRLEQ
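times = overnight plating, then 30 min 37 °C plus 30 min room-temperature dye loading | assay system = stable human MrgX1 HEK293 cell line | input = fifteen thousand cells per well | signal = kinetic calcium dye fluorescence, Fluo-4 NW | dosing = compound delivered in addition one of three | read-out = B-scored fluorescence response ratio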
MrgX1 allo act: allosterically activates human MrgX1 receptor signaling. AID 588675. B-score at 10 µM. Q96LB2. MrgX1-HEK293, Fluo-4 calcium flux, FDSS; stronger effect = higher value. hit rate 0.63% among 310,000;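 active means plate-corrected calcium response at least 3 library SD above typical, normal starting fluorescence, not activating the receptor alone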;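 further: compound read alongside a low EC10 to EC30 dose of BAM8-22 agonist; peak minus trough fluorescence over baseline measured at the second addition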
MrgX1 antag: antagonists of human MrgX1 receptor. MRGX1-HEK293 calcium flux, Fluo-4, BAM8-22 antagonism; stronger effect = lower value. hit rate 1.3% among 310,000. B-score at 10 µM. Q96LB2;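 active means calcium-response B-score plate-corrected more than 3 library SD below zero, starting fluorescence within 5 deviations, no agonist response on first addition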;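 further: peak minus trough fluorescence over baseline after final BAM8-22 challenge near maximal dose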
MrgX1 ant reconf: confirmation of human MrgX1 receptor antagonists; shares compounds with MrgX1 antag; MrgX1-HEK293, BAM8-22 calcium flux, Fluo-4; stronger effect = lower value; remaining BAM8-22 calcium response % of control (stronger effect = lower value), % at 10 µM; hit rate 19% among 2,300;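 active means remaining agonist calcium response no higher than 100% minus 3 SD of agonist-only control wells, with starting fluorescence near control levels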;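 further: agonist BAM8-22 given at a near maximal EC90 to ECmax level; peak minus minimum fluorescence divided by baseline after agonist addition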
HEK293 Ca flux: counter-screen for MrgX1 antagonists: effect in parental HEK293 cells | shares compounds with MrgX1 antag | Fluo-4 calcium fluorescence, FDSS | fluorescence ratio F(max-min)/F0 at 10 µM | hit rate 2% among 4,000 | AID 624111;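 active means duplicate-averaged calcium fluorescence ratio at least three times the standard deviation of buffer wells, a nonspecific response in parental cells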
HEK293 Ca counter: counter-screen for MrgX1 allosteric activators: effect in parental HEK293 cells | AID 624114 | shares compounds with MrgX1 antag | parental HEK293 calcium flux, Fluo-4 fluorescence ratio; stronger effect = higher value | fluorescence ratio F(max-min)/F0 at 10 µM | hit rate 0.4% among 4,000;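 active means calcium fluorescence ratio, averaged over duplicates, at least 3 SD of the buffer-well ratio, meaning a nonspecific response in receptor-free cells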;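 further: untransfected parental HEK293 lacking MrgX1 used as counterscreen for MrgX1 allosteric activators; fluorescence change taken during the second addition on a kinetic imager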
HEK293 Ca cntr2: MrgX1 activator counter-screen hit in parental HEK293 cells; shares compounds with MrgX1 antag; Fluo-4 calcium fluorescence (FDSS); stronger effect = higher value; fluorescence ratio F(max-min)/F0 at 10 µM; hit rate 8.7% among 4,000; AID 624115;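 active means calcium fluorescence ratio at least three times the spread of buffer wells, meaning a non-specific response in parental cells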
Numbers without * were called inactive; i = inactive; . = no result shown. Only some compounds are listed: those with a hit (about 3.5% of all), similar ones and a draw of the others.

SMILES | RGS4 block | RGS4 pot | MrgX1 ag | MrgX1 allo act | MrgX1 antag | MrgX1 ant reconf | HEK293 Ca flux | HEK293 Ca counter | HEK293 Ca cntr2
COC(=O)/C=C/c1ccsc1NC(C)=O | i | i | i | i | i | . | . | . | .
COC(C[C@@H](O)[C@H](C)[C@@H](O)COCc1ccccc1)OC | i | i | . | . | . | . | . | . | .
CCOC(=O)CC(=O)CSc1nc(C)cc(-c2cccnc2)c1C#N | i | i | i | i | i | . | . | . | .
CCC(CC)C(=O)Nc1cccc(C(=O)Nc2ccc3c(c2)OCO3)c1 | i | i | i | i | -6* | i | i | i | i
COc1cc(C2C(C#N)=C(N)OC3=C2C(=O)CCC3)cc2c1OCO2 (centres undefined) | i | i | i | i | i | . | . | . | .
CCOC(=O)C1=C(C)NC(C)=C(C(=O)OC)C1c1cccc(Cl)c1Cl (centres undefined) | i | i | i | i | i | . | . | . | .
O=C1N=C(c2ccccc2)C(c2ccccc2)N1 (centres undefined) | i | i | i | i | -7.29* | i | i | i | i
Cc1ccc(N(CC(=O)N/N=C/c2cccc(Br)c2)S(C)(=O)=O)cc1 | i | i | i | i | i | . | . | . | .
Cc1sc(N(C(=O)CCc2ccccc2)c2ccc(C(=O)O)cc2)nc1-c1ccccc1 | i | i | i | i | i | . | . | . | .
CCN1CCN(C(=O)C2COc3ccccc3O2)CC1 (centres undefined) | i | i | i | i | i | . | . | . | .
CCNC(=S)N/N=C/c1ccc(OCC(=O)Nc2ccc(OC)cc2)c(OC)c1 | i | i | i | i | i | . | . | . | .
COc1cc(/C=C2\CC/C(=C\c3cc(OC)c(OC)c(OC)c3)C2=O)cc(OC)c1OC | i | i | i | i | i | . | . | . | .
N#C/C(=C\c1ccc(N2CCOCC2)o1)C(=O)Nc1ccc(O)cc1 | i | i | i | i | i | . | . | . | .
COc1ccccc1/C=C/C(=O)c1c2c(c(C)[nH]c1=O)CCCC2 | i | i | i | i | i | . | . | . | .
Cc1ccc(N(CC(=O)NCc2ccco2)C(=O)CNS(=O)(=O)c2ccc(F)cc2)c(C)c1 | i | i | i | i | i | . | . | . | .
CC(C)OC(=O)CSc1nc2c(c(C3CC=CCC3)c1C#N)CCC2 (centres undefined) | i | i | i | i | -6.21* | i | i | i | i
O=C1c2ccccc2C(Nc2ccc(S(=O)(=O)N3CCCCC3)cc2)N1Cc1ccco1 (centres undefined) | i | i | i | i | -7.85* | i | i | i | i
COc1ccc(-c2c(-c3ccc(OCC(=O)NN)cc3O)n[nH]c2C)cc1OC | i | i | i | i | i | . | . | . | .
COc1ccc(CC(=O)NCC(=O)Nc2ccccc2Br)cc1 | i | i | i | i | -6.03* | i | i | i | i
CCOc1cc(N2CCOCC2)c(OCC)cc1NC(=O)c1ccc(C)cc1 | i | i | i | i | -11.7* | i | i | i | i
Cc1ccc2nsnc2c1NC(=O)COc1ccccc1F | i | i | i | i | -6.1* | 83.5%* | i | i | i
CC1(C)CC2(C)OC(=N)C1(C#N)C2(C#N)C#N (centres undefined) | i | i | i | i | i | . | . | . | .
O=C(N1CCOCC1)N1CCN(C(c2ccccc2)c2ccccc2)CC1 | i | i | i | i | i | . | . | . | .
Cc1cccc(C)c1NC(=O)CNC(=O)C12CC3CC(CC(O)(C3)C1)C2 | i | i | i | i | -4.89* | i | i | i | i
CCc1ccc(NC(=O)c2nc(S(=O)(=O)Cc3ccccc3)ncc2Cl)cc1 | i | i | i | i | i | . | . | . | .
SMILES | RGS4 block | RGS4 pot | MrgX1 ag | MrgX1 allo act | MrgX1 antag | MrgX1 ant reconf | HEK293 Ca flux | HEK293 Ca counter | HEK293 Ca cntr2
CCN(CC)CCCN(C(=O)c1ccc(Br)cc1)c1nc(-c2ccc(OC)cc2)cs1 | i | i | i | i | i | . | . | . | .
CCOC(=O)C1=C(O)/C(=C\c2sccc2C)N=C1C | i | i | i | i | -5.24* | i | i | i | i
CCN(CC)CCN1C(=O)C2C(C(=O)Nc3cc(C)cc(C)c3)C3C=CC2(O3)C1C(=O)NC1CCCCC1 (centres undefined) | i | i | i | i | i | . | . | . | .
CSc1ccc(/C=C/C(=O)c2ccc(NC(C)=O)cc2)cc1 | i | i | i | i | i | . | . | . | .
COc1ccc(CC(=O)NCc2cccs2)cc1 | i | i | i | i | -6.62* | i | i | i | i
COc1ccccc1NC(=O)c1ccc(-n2cncn2)nc1 | i | i | i | i | -5.24* | 77.7%* | i | i | i
Cc1ccc2c(c1)COc1c3ccc(C(=O)N[C@@H](CO)C(C)C)cc3nn1-2 | i | i | i | i | -5.66* | i | i | i | i
CC(C)c1ccccc1NC(=O)CN1C(=O)c2ccccc2C1=O | i | i | i | i | i | . | . | . | .
CCC(NC(=O)c1ccccc1NC(=O)c1ccco1)C(=O)O (centres undefined) | i | i | i | i | -7.6* | i | i | i | i
Cc1nnc(SCC(=O)N(Cc2ccccc2)C(C)(C)C)[nH]c1=O | i | i | i | i | -4.57* | i | i | i | i
COc1ccccc1CC(NC(C)=O)C(=O)NC1CCN(C(=O)Nc2ccc(F)cc2)CC1 (centres undefined) | i | i | i | i | i | . | . | . | .
O=C(O)Cn1cc(C(=O)c2ccco2)c2ccccc21 | i | i | i | i | -7.94* | i | i | i | i
Cc1cc(F)ccc1NC(=O)c1cc(S(=O)(=O)N2CCc3ccccc32)cn1C | i | i | i | i | -5.27* | i | i | i | i
CCc1ccc(N2CC(C(=O)Nc3cc(C)ccc3F)CC2=O)cc1 (centres undefined) | i | i | i | i | -6.86* | i | i | i | i
